Measured values collected from several papers.
In brackets after ≈: the same amount, converted by molar mass.
Organism: Mycobacterium tuberculosis
Effect on: microbial growth

For `FC(F)(F)c1ccc(CCNc2cc(-c3ccccn3)nc3nncn23)cc1`, the IC90 was 0.53 µM (H37RV).
For `CCCCCCC#Cc1cncc(-c2nnc(SCCCn3ccc(=O)[nH]c3=O)n2C)c1`, the IC50 was 25 µM (resazurin; ERDMAN).
The MIC90 of `CC(c1cccnc1)n1c(=S)[nH]c2cc(CO)c(Cl)cc2c1=O` (centres unmarked) is reported as over 100 µM (H37RV).
`CC(C)(O)c1ccc(OCCc2cccc(F)c2)c(C(N)=O)c1` has an IC50 of 2.7 µM.
`Clc1ccc(CCNc2cc(C3CCCO3)nc3nncn23)cc1` (centres unmarked) has an MIC of 73 µM (H37RV).
For `CN(C)C(=O)OCc1cc2[nH]c(=S)n(Cc3cncnc3)c(=O)c2cc1Cl`, the MIC90 was over 100 µM (H37RV).
`COc1ccc(-c2cc(C(F)(F)F)c3c(N)c(C(=O)NCCSC)sc3n2)cc1` has an IC50 of 42 µM (H37RV).
The MIC90 of `CO[C@H]1/C=C/O[C@@]2(C)Oc3c(C)c(O)c4c(O)c(c(/C=N/N5CCN(C)CC5)c(O)c4c3C2=O)NC(=O)/C(C)=C\C=C\[C@H](C)[C@H](O)[C@@H](C)[C@@H](O)[C@@H](C)[C@H](OC(C)=O)[C@@H]1C` is reported as 0.12 µg/mL (H37RV).
`Cc1ccc(-c2cc(NCCc3ccc(C(F)(F)F)cc3)n3cnnc3n2)o1` has an IC90 of 0.37 µM (H37RV).
`NNC(=O)c1ccncc1` has an MIC50 of 0.1 µg/mL (≈ 0.729 µM).
The IC50 of `COc1ccc(-c2cc(C(F)(F)F)c3c(N)c(C(=O)N4CCC4)sc3n2)cc1` is reported as over 100 µM (H37RV).
`NCC[C@H](O)C(=O)N[C@@H]1C[C@H](N)[C@@H](O[C@H]2O[C@H](CN)[C@@H](O)[C@H](O)[C@H]2O)[C@H](O)[C@H]1O[C@H]1O[C@H](CO)[C@@H](O)[C@H](N)[C@H]1O` has an MIC50 of 0.25 µg/mL (≈ 0.427 µM).
`Clc1ccc(CCNc2cc(-c3ccco3)nc3nncn23)cc1` has an MIC of 4.8 µM (H37RV).
`CCCCCCC#Cc1cncc(-c2nnc(SC[C@H]3O[C@@H](n4ccc(=O)[nH]c4=O)[C@H](O)[C@@H]3O)n2CCO)c1` has an IC50 of 196 µM (resazurin; ERDMAN).
For `COc1ccc(-c2cc(C(F)(F)F)c3c(N)c(C(=O)Nc4cc(C)ccc4C)sc3n2)cc1`, the IC50 was over 100 µM (H37RV).
With `COc1ccc(CCNc2cc(-c3ccccn3)nc3nncn23)cc1` the MIC was 0.39 µM (H37RV).
`Cc1cccc(NC(=O)c2sc3nc(-c4cccs4)cc(C(F)(F)F)c3c2N)c1C` gave an IC50 of over 100 µM (H37RV).
With `CCc1cc(=O)c2c(OCC(O)CN3CCOCC3)c3ccoc3c(OC)c2o1` (centres unmarked) the MIC was 256 µg/mL (resazurin; H37RV; 21 days).
With `COc1ccc(-c2cc(C(F)(F)F)c3c(N)c(C(=O)NC(C)C4CCCCC4)sc3n2)cc1` (centres unmarked) the IC50 was 0.93 µM (H37RV).
`CN(C)Cc1cc2[nH]c(=S)n(Cc3cccnc3)c(=O)c2cc1Cl` gave an MIC90 of over 100 µM (H37RV).
With `CC[C@@H](CO)NCCN[C@@H](CC)CO` the MIC was 0.5 µg/mL (resazurin; 21 days).
With `COc1ccc(-c2cc(C(F)(F)F)c3c(N)c(C(=O)NCCc4ccccc4)sc3n2)cc1` the IC50 was over 100 µM (H37RV).
`CC(C)c1ccc(Cn2c(=S)[nH]c3ccc(Cl)cc3c2=O)cn1` gave an MIC90 of over 100 µM (H37RV).
`FC(F)(F)c1ccc(CCNc2cc(-c3cccs3)nc3nncn23)cc1` gave an IC90 of 0.31 µM (H37RV).
With `NNC(=O)c1ccncc1` the MIC90 was 0.34 µM (H37RA).
`Cc1ccc(Cn2c(=S)[nH]c3ccc(Cl)cc3c2=O)cn1` gave an MIC90 of over 25 µM (H37RV).
`NNC(=O)c1ccncc1` has an MIC of 0.5 µg/mL (resazurin; 21 days).
For `Nc1c(C(=O)N2CCOCC2)sc2nc(Cl)ccc12`, the IC50 was over 100 µM (H37RV).
For `CCCCCCC#Cc1cncc(-c2nnc(SCc3cc([N+](=O)[O-])cc([N+](=O)[O-])c3)n2C2CCNCC2)c1`, the IC50 was 2.6 µM (resazurin; ERDMAN).
With `COC(=O)c1cc2[nH]c(=S)n(Cc3cccnc3)c(=O)c2cc1Cl` the MIC90 was over 100 µM (H37RV).
The MIC of `Cc1ccc(CCNc2cc(-c3ccc(Cl)s3)nc3nncn23)cc1` is reported as 4.8 µM (H37RV).
For `COc1ccc(-c2cc(C(F)(F)F)c3c(N)c(C(=O)N4CC(F)(F)C4)sc3n2)cc1`, the IC50 was over 50 µM (H37RV).
`CCCCCCC#Cc1cncc(-c2nnc(SCc3cc(C(F)(F)F)cc(C(F)(F)F)c3)n2CCCN)c1` has an IC50 of 3.1 µM (resazurin; ERDMAN).
With `O=c1c2cc(Cl)ccc2[nH]c(=S)n1Cc1cncc(-c2nnn[nH]2)c1` the MIC90 was over 100 µM (H37RV).
`CCCCCCC#Cc1cncc(-c2nnc(SC[C@H]3O[C@@H](n4ccc(=O)[nH]c4=O)[C@H](O)[C@@H]3O)n2CCCN)c1` gave an IC50 of over 200 µM (resazurin; ERDMAN).
`O=C(Cc1ccccc1)Nc1cc(-c2ccccn2)nc2nncn12` has an IC90 of 2 µM (H37RV).
The MIC90 of `O=c1c2cc(Cl)c(CO)cc2[nH]c(=S)n1Cc1cccnc1` is reported as 3.6 µM (H37RV).
`O=[N+]([O-])c1cn2c(n1)OC[C@@H](OCc1ccc(OC(F)(F)F)cc1)C2` has an MIC of 0.125 µg/mL (H37RV).
